In PubChem BioAssay AID623869 (Vanderbilt High Throughput Screening Facility, 2012):
In all, about 2,100 compounds went through this assay and about 75 (4%) were called active.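 How the source made its calls: active means calcium fluorescence trace judged by eye to show a response, as agonist, enhancer of the glutamate response, or inhibitor; inactive means trace judged by eye to show no response.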 The list comes from a sample in which actives are over-represented; it also holds similar structures and randomly drawn compounds.

Target: Metabotropic glutamate receptor 8 (Rattus norvegicus) (UniProt P70579)
Assay: mGlu8-mediated intracellular calcium response modulators – cell-based, HEK293 rmGlu8, Gqi9 chimera, Fluo-4 calcium, counter-screen for GIRK activator project, confirmation (AID 623869)
Conditions: HEK293 rmGlu8/Gqi9 calcium flux, Fluo-4 fluorescence; glutamate at EC20 added after compound
Procedure, shortened: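 system = HEK-293 cells stably expressing rat mGlu8, plus transient chimeric Gqi9 | measured by = Fluo-4 calcium fluorescence, 1 Hz | timing = compound pre-exposure 4 min, post-glutamate read 2 min | measure = F/F0 fluorescence traces judged visually for each well | medium = HEPES-buffered HBSS at pH 7.4 | doses = single compound addition from 20 µM solution, 0.2% DMSO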

Metabotropic glutamate receptor 8 (Rattus norvegicus), sequence (P70579 whole entry, looked up): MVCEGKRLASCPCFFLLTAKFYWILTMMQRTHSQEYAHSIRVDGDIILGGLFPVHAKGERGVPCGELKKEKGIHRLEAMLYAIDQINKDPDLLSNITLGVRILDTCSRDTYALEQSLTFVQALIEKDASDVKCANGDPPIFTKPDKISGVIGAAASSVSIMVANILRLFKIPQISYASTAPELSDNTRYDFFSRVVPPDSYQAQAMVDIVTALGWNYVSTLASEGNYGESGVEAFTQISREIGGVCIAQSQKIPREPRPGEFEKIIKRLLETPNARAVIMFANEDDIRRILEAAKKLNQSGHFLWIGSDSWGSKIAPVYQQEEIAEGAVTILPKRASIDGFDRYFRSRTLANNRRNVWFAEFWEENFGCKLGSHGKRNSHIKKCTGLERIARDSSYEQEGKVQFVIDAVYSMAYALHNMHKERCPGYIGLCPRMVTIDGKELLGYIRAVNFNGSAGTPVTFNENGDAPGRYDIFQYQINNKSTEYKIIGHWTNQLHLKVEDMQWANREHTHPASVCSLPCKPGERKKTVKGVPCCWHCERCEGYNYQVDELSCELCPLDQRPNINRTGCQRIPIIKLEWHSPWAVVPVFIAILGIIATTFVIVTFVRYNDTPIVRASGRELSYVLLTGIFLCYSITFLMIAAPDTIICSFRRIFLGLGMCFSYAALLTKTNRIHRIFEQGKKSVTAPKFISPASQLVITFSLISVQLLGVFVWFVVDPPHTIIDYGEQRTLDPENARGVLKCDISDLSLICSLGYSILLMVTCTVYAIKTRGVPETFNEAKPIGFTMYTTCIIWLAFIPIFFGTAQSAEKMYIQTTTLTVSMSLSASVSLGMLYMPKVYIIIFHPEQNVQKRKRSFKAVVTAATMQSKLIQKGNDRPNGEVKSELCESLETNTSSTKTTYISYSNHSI

| SMILES | outcome |
| --- | --- |
| CC1(C)Cc2c(sc3[nH]c(=S)n(Cc4ccco4)c(=O)c23)CO1 | inactive; 0 |
| Cc1sc2nc(C(C)C)nc(SCC(=O)N3c4ccccc4CC3C)c2c1C (configuration not stated) | inactive; 0 |
| N#C/C(=C/C=C/c1ccccc1)C(=O)Nc1ccccc1 | inactive; 0 |
| Cc1ccc(C(=O)NNC(=S)NC(=O)COc2ccccc2)cc1 | active; 1 |
| CCOC(=O)Cc1csc(NC(=S)NC(=O)c2ccccc2C)n1 | inactive; 0 |
| COC(=O)c1ccc(C(=O)NC(=S)Nc2nc3c(s2)CCCC3)cc1 | inactive; 0 |
| CNC(=S)N/N=C1\C(=O)c2cccc3cccc1c23 | inactive; 0 |
| Cn1c(N2CCCC2)nc2c1c(=O)n(Cc1ccc(Cl)cc1)c(=O)n2C | active; 2 |
| Cc1ccc(C)c(OCC(=O)Nc2nc3ccc([N+](=O)[O-])cc3s2)c1C | inactive; 0 |
| O=C(N/N=C(\c1ccccc1)c1cccnc1)C(O)(c1ccccc1)c1ccccc1 | inactive; 0 |
| C=CCn1c(O)c(N=NC(=O)OC(C)(C)C)c2ccccc21 | inactive; 0 |
| Cc1ccc(-c2csc3nc[nH]c(=S)c23)cc1C | inactive; 0 |
| CCCc1cc(-c2n[nH]c(=S)n2C(C)c2ccccc2)cs1 (configuration not stated) | inactive; 0 |
| S=C(Nc1ccccc1Cl)Nc1ccc(Cl)cc1Cl | inactive; 0 |
| CC(C)CNC(=S)Nc1ccc(Oc2ccccc2)cc1 | active; 2 |
| CCN(CC)C(=O)CSc1nc2ccccc2c(=O)n1-c1ccccc1OC | inactive; 0 |
| COc1ccc(C)cc1NC(=O)C(=O)NNC(=O)c1ccco1 | inactive; 0 |
| CCCCOC(=S)NC(=O)c1sc2ccccc2c1Cl | inactive; 0 |
| Cc1ccc(C)c(C(=O)c2c(C)nc3sccn23)c1 | active; -1 |
| CCOc1ccc2nc(/N=C/c3c(C)[nH]n(-c4ccccc4)c3=O)sc2c1 | inactive; 0 |
| Cc1ccccc1C(=O)NNC(=O)C(=O)Nc1cccc(Cl)c1C | inactive; 0 |
| O=C(NC(Nc1nc2ccc([N+](=O)[O-])cc2s1)(C(F)(F)F)C(F)(F)F)c1ccccc1 | inactive; 4 |
| c1csc(CCNc2ncnc3sc4c(c23)CCC4)c1 | inactive; 0 |
| CCCCOc1ccc(C(=O)NNC(=S)NC(=O)CC)cc1 | inactive; 0 |

| SMILES | outcome |
| --- | --- |
| Cc1ccc(-n2ncc3c(SCc4ccccc4)ncnc32)cc1 | inactive; 0 |
| Cc1cc(C)c2nc(NC(=O)c3cc(C)on3)sc2c1 | inactive; 0 |
| O=C(CNC(=S)NC(=O)c1cccs1)c1ccccc1 | inactive; 0 |
| CCc1ccc(Nc2nc3ccccc3c(=O)s2)cc1 | inactive; 0 |
| CCCCOC(=O)c1ccc(NC(=S)NC(=O)c2c(Cl)cnn2CC)cc1 | inactive; 0 |
| O=c1c2ccccc2[nH]c(=S)n1CCN1CCN(Cc2ccccc2)CC1 | inactive; 0 |
| Cc1cccc(NC(=S)NNC(=O)c2csc3c2CCCC3)c1 | inactive; 0 |
| COC(=O)c1ccc(NC(=S)NC(=O)c2c(Cl)cnn2C)cc1 | inactive; 0 |
| CCSc1ccccc1C(=O)Nc1cccnc1 | inactive; 0 |
| CC(Oc1ccc(Cl)cc1)C(=O)NNC(=S)NC(=O)c1ccco1 (configuration not stated) | active; 1 |
| Cc1ccccc1C(=O)NNC(=S)NC(=O)c1ccc(Cl)cc1Cl | active; 1 |
| O=C1NC(=O)/C(=C\c2ccccc2Oc2ccc(F)c(F)c2)S1 | inactive; 0 |
| CC(=O)Nc1ccc(SCC(=O)c2cc(C)n(-c3ccccc3F)c2C)cc1 | active; 2 |
| CSc1nc(-c2ccccc2)[nH]c(=S)c1C(C)=O | inactive; 0 |
| O=C(NC(=S)Nc1ccccn1)c1ccco1 | inactive; 0 |
| O=C(c1cc2nc(-c3ccccc3)cc(-c3ccccc3)n2n1)N1CCN(C(=O)c2ccco2)CC1 | inactive; 0 |
| CCOc1ccc(-c2nc(-c3ccc(OC)c(OC)c3)no2)cc1OCC | inactive; 0 |
| Cc1ccc(-c2csc3ncnc(N4CCN(C(=O)c5ccccc5)CC4)c23)cc1 | inactive; 0 |
| S=c1[nH]nc(-c2cc3c(s2)-c2ccccc2CC3)o1 | active; -1 |
| CC12CCC(C(=O)N(CSC(=S)N/N=C\c3ccccc3)C1=O)C2(C)C (configuration not stated) | inactive; 0 |
| CC(Nc1ccc(Br)cn1)c1cc(Cl)ccc1O (configuration not stated) | inactive; 0 |
| O=C(NC(=S)N(Cc1ccccc1)Cc1ccccc1)c1ccccc1F | inactive; 0 |
| CC(C)C1Cc2c(sc3[nH]c(=S)n(Cc4ccccc4)c(=O)c23)CO1 (configuration not stated) | inactive; 0 |
